The subject of assay [1] is Rattus norvegicus. As to the kind of experiment: Antiinflammatory activity against carrageenan-induced paw edema in Sprague-Dawley rat at 10 mg/kg, po after 2 hrs. It counts as functional. An outline of the steps: (§1)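 Adult male rats, 150–180 g, six per group. Oral dose 1 h before 0.1 ml 1% carrageenin sc into the left hind footpad: test agents 15 mg/kg as suspension, indomethacin 10 mg/kg; vehicle 10% Tween 80. Paw volume by plethysmometer before injection, then hourly for 4 h. Edema % = (Vt−Vc)/Vc; inhibition % = (Ec−Et)/Ec. Potency taken relative to indomethacin. Means ± SE.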
Background: In the carrageenan paw model, swelling and tenderness develop within hours.

Assay [2] relates to Rattus norvegicus. As to the kind of experiment: Antiinflammatory activity against carrageenan-induced paw edema in Sprague-Dawley rat at 10 mg/kg, po after 1 hr. It counts as functional. An outline of the steps:
as §1

The subject of assay [3] is Rattus norvegicus. Description: Antiinflammatory activity against carrageenan-induced paw edema in Sprague-Dawley rat at 10 mg/kg, po after 4 hrs. The class given is functional. An outline of the steps:
as §1

In assay [4] the test system is Rattus norvegicus. As to the kind of experiment: Antiinflammatory activity against carrageenan-induced paw edema in Sprague-Dawley rat at 10 mg/kg, po after 3 hrs. It counts as functional. An outline of the steps:
as §1

Assay [5] relates to Rattus norvegicus. Description: Antiinflammatory activity against carrageenan-induced paw edema in Sprague-Dawley rat at 15 mg/kg, po relative to indomethacin after 3 hrs. The class given is functional. An outline of the steps: as §1
Assay [6] relates to Mus musculus. As to the kind of experiment: Analgesic activity in Swiss albino mouse assessed as reaction time at 15 mg/kg, po after 90 mins by hot plate test. The class given is functional. An outline of the steps: (§2)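 Mice of both sexes, 25–30 g, on a hot plate at 53 ± 0.5 °C; reaction time taken to hind-paw lick or jump, 60 s cut-off. Baseline read before dosing. Oral dosing in 10% v/v Tween 80 in water: test agents 15 mg/kg, acetylsalicylic acid 100 mg/kg. Re-read at 15, 30, 60 and 90 min; means ± SE.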

Assay [7] has as its system Staphylococcus aureus. Description: Antimicrobial activity against Staphylococcus aureus at 50 ug/disk after 24 to 28 hrs. The class given is functional. The note with it: read-out: IZ. An outline of the steps:
(§3)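 Agar disk diffusion: 5 mm paper disks loaded with 50 µg/disk in DMSO. Inhibition zones read after 24–28 h at 37 °C for bacteria, or 5 days at 28 °C for clinical Candida isolates grown on Sabouraud dextrose agar. Zone graded 6–10 mm slight, 11–15 mm moderate, >15 mm high. Reference disks: nalidixic acid 30 µg, nystatin 100 U.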

Assay [8] relates to Klebsiella pneumoniae. As to the kind of experiment: Antimicrobial activity against Klebsiella pneumoniae. It counts as functional. An outline of the steps:
(§4)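 MIC found by disk diffusion using disks carrying varying amounts of compound per disk, in DMSO. Incubated 24–28 h at 37 °C for bacteria and 5 days at 28 °C for Candida. MIC given in µg/disk.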

Assay [9] deals with Pseudomonas aeruginosa. As to the kind of experiment: Antimicrobial activity against Pseudomonas aeruginosa. It counts as functional. An outline of the steps:
as §4

The test system of assay [10] is Rattus norvegicus. As to the kind of experiment: Antiinflammatory activity against carrageenan-induced paw edema in Sprague-Dawley rat at 15 mg/kg, po relative to indomethacin after 4 hrs. It counts as functional. An outline of the steps: as §1
For assay [11], the system named is Rattus norvegicus. Description: Antiinflammatory activity against carrageenan-induced paw edema in Sprague-Dawley rat at 15 mg/kg, po after 2 hrs. The class given is functional. An outline of the steps:
as §1

In another assay the test system is Nakaseomyces glabratus. Description: Antimicrobial activity against Candida glabrata at 50 ug/disk after 5 days. The class given is functional. The note with it: 120 h, read-out: IZ. An outline of the steps: as §3
Assay [12] deals with Staphylococcus aureus. As to the kind of experiment: Antimicrobial activity against Staphylococcus aureus. The class given is functional. An outline of the steps: as §4
For assay [13], the system named is Candida albicans. As to the kind of experiment: Antimicrobial activity against Candida albicans at 50 ug/disk after 5 days. It counts as functional. The note with it: 120 h, read-out: IZ. An outline of the steps: as §3
Assay [14] deals with Rattus norvegicus. Description: Antiinflammatory activity against carrageenan-induced paw edema in Sprague-Dawley rat at 15 mg/kg, po after 4 hrs. The class given is functional. An outline of the steps: as §1
In assay [15] the test system is Rattus norvegicus. As to the kind of experiment: Antiinflammatory activity against carrageenan-induced paw edema in Sprague-Dawley rat at 15 mg/kg, po relative to indomethacin after 1 hr. It counts as functional. An outline of the steps:
as §1

Assay [16] relates to Rattus norvegicus. Description: Antiinflammatory activity against carrageenan-induced paw edema in Sprague-Dawley rat at 15 mg/kg, po after 3 hrs. It counts as functional. An outline of the steps:
as §1

The subject of assay [17] is Pseudomonas aeruginosa. As to the kind of experiment: Antimicrobial activity against Pseudomonas aeruginosa at 50 ug/disk after 24 to 28 hrs. It counts as functional. The note with it: read-out: IZ. An outline of the steps:
as §3

Assay [18] concerns Mus musculus. As to the kind of experiment: Analgesic activity against acetic acid-induced abdominal constriction in Swiss albino mouse at 15 mg/kg, po after 20 mins by writhing test. It counts as functional, Abdomen. An outline of the steps:
(§5)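 Mice of both sexes, 25–30 g, dosed orally in 10% v/v Tween 80 in water. Test agents were given at 15 mg/kg and acetylsalicylic acid at 100 mg/kg. 30 min later, 0.7% acetic acid (10 ml/kg) ip. Writhes counted over 20 min; six per group. % protection = (control mean − treated mean)/control mean ×100; means ± SE.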
On the technique in general: In writhing tests, fewer writhes than in controls are read as antinociception.

The subject of assay [19] is Mus musculus. As to the kind of experiment: Analgesic activity against acetic acid-induced abdominal constriction in Swiss albino mouse at 15 mg/kg, po after 20 mins by writhing test relative to acetylsalicylic acid. It counts as functional, Abdomen. An outline of the steps:
as §5

The test system of assay [20] is Candida albicans. As to the kind of experiment: Antimicrobial activity against Candida albicans. The class given is functional. An outline of the steps:
as §4

For assay [21], the system named is Mus musculus. Description: Analgesic activity in Swiss albino mouse assessed as reaction time at 15 mg/kg, po after 60 mins by hot plate test. It counts as functional. An outline of the steps:
as §2
On the technique in general: Thermal pain tests record how soon the animal reacts.

Assay [22] concerns Escherichia coli. As to the kind of experiment: Antimicrobial activity against Escherichia coli at 50 ug/disk after 24 to 28 hrs. The class given is functional. The note with it: read-out: IZ. An outline of the steps: as §3
In assay [23] the test system is Rattus norvegicus. As to the kind of experiment: Antiinflammatory activity against carrageenan-induced paw edema in Sprague-Dawley rat at 15 mg/kg, po relative to indomethacin after 2 hrs. It counts as functional. An outline of the steps: as §1
For assay [24], the system named is Klebsiella pneumoniae. Description: Antimicrobial activity against Klebsiella pneumoniae at 50 ug/disk after 24 to 28 hrs. The class given is functional. The note with it: read-out: IZ. An outline of the steps: as §3
Assay [25] has as its system Escherichia coli. As to the kind of experiment: Antimicrobial activity against Escherichia coli. It counts as functional. An outline of the steps:
as §4

Assay [26] has as its system Mus musculus. Description: Analgesic activity in Swiss albino mouse assessed as reaction time at 15 mg/kg, po after 30 mins by hot plate test. The class given is functional. An outline of the steps: as §2
Assay [27] has as its system Rattus norvegicus. Description: Antiinflammatory activity against carrageenan-induced paw edema in Sprague-Dawley rat at 15 mg/kg, po after 1 hr. It counts as functional. An outline of the steps: as §1
In assay [28] the test system is Mus musculus. As to the kind of experiment: Analgesic activity in Swiss albino mouse assessed as reaction time at 100 mg/kg, po after 30 mins by hot plate test. It counts as functional. An outline of the steps:
as §2

In assay [29] the test system is Mus musculus. As to the kind of experiment: Analgesic activity in Swiss albino mouse assessed as reaction time at 100 mg/kg, po after 90 mins by hot plate test. The class given is functional. An outline of the steps: as §2
Assay [30] relates to Mus musculus. As to the kind of experiment: Analgesic activity in Swiss albino mouse assessed as reaction time at 100 mg/kg, po after 60 mins by hot plate test. The class given is functional. An outline of the steps: as §2
Assay [31] deals with Mus musculus. Description: Analgesic activity against acetic acid-induced abdominal constriction in Swiss albino mouse at 100 mg/kg, po after 20 mins by writhing test. The class given is functional, Abdomen. An outline of the steps: as §5

The source of these data is ChEMBL document CHEMBL1143876, “Synthesis, analgesic, anti-inflammatory, and antimicrobial activity of some novel pyrimido[4,5-b]quinolin-4-ones” (2008).

A word on the inhibition in vivo: it is the share of the control response that was lost under treatment.

Consider `COc1ccc2c(c1)c(CC(=O)O)c(C)n2C(=O)c1ccc(Cl)cc1` [INDOMETHACIN], for which the inhibition in vivo at 10 mg/kg with Rattus norvegicus [1] came to 58.2%; in the assay on Rattus norvegicus [2], 56.9%; with Rattus norvegicus [3], 46.4%; with Rattus norvegicus [4] it was 42.6%.
Turning to `CC(=O)NNc1nc2nc3c(c(-c4ccccc4)c2c(=O)[nH]1)CCCC3`, the inhibition in vivo at 15 mg/kg came to 55.9% in the assay on Rattus norvegicus [5]; 46.9% with Rattus norvegicus [10]; 22.8% with Rattus norvegicus [11]; 21.8% in the assay with Rattus norvegicus [14]; 45.5% in the assay on Rattus norvegicus [15]; 23.9% in the assay on Rattus norvegicus [16]. In addition, the figures for the inhibition in vivo at 15 mg/kg with Rattus norvegicus [23] and with Rattus norvegicus [27] were 39.2% and 25.9%, respectively. In addition, the Time in the assay on Mus musculus [6] is given as 9.22 s; in the assay with Mus musculus [21], 8.06 s; in the assay on Mus musculus [26], 8.62 s. In addition, the zone of inhibition at 50 µg/disc in the assay on Staphylococcus aureus [7] stood at 19 mm; with Nakaseomyces glabratus, 16 mm; in the assay with Candida albicans [13], 17 mm; in the assay on Pseudomonas aeruginosa [17], 22 mm; in the assay with Escherichia coli [22], 20 mm; in the assay on Klebsiella pneumoniae [24], 18 mm. The MIC was 20 µg with Klebsiella pneumoniae [8]; 20 µg in the assay on Pseudomonas aeruginosa [9]; 20 µg in the assay on Staphylococcus aureus [12]; 50 µg against Candida albicans [20]; 20 µg with Escherichia coli [25]. Besides, the Activity in the assay on Mus musculus [18] turned out to be 60.4%; in the assay on Mus musculus [19], 116.83%.
As to `CC(=O)Oc1ccccc1C(=O)O` [ASPIRIN], the Time in the assay with Mus musculus [28] is 10.03 s; in the assay on Mus musculus [29] it was 13.15 s; in the assay on Mus musculus [30], 11.39 s. Also, in the assay with Mus musculus [31], the Activity came to 51.7%.
